Source: ChEMBL document CHEMBL1146084, “Discovery of orally efficacious melanin-concentrating hormone receptor-1 antagonists as antiobesity agents. Synthesis, SAR, and biological evaluation of bicyclo[3.1.0]hexyl ureas” (J Med Chem, 2006)
pKi: −log10 of the molar value. Activity calls are given as the source filed them. The calls are words filed in the database; no cut-off is given here.

Tests used:
[1] = target: Melanin-concentrating hormone receptor 1 (Mus musculus) (UniProt Q8JZL2); experiment: Receptor occupancy ex vivo by displacement of [125I]S36057 binding from MCHR1 in C57BL/6N mouse brain after 6 hrs at 30 mg/kg, po; assay type: functional, organism-based; design: dose 30 mg/kg
Summary of the method: (§1)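 Male C57Bl/6NCrl:BR mice given vehicle (HPβCD) or compound orally; killed by CO2 at 6 or 24 h post-dose (chronic studies: 24 h after last daily dose, n = 3/group). 16 µm frozen caudate putamen sections incubated 30 min at room temperature with 700 pM [125I]-S36057 in MCH-R1 binding buffer; 1 µM MCH defines nonspecific binding. Phosphorimager quantitation; % inhibition versus vehicle.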

[2] = (§2) AUC (0-24h) in rat at 10 mg/kg, po; assay type: ADME, organism-based, Plasma; design: time < 24 hr, dose 10 mg/kg, route oral; conditions: plasma
Mus musculus [3] = experiment: Reduction of food intake in orally dosed C57BL/6N DIO mouse after 24 hrs at 30 mg/kg relative to control; assay type: functional; conditions: for Food intake (% of vehicle control): route oral
Summary of the method: (§3)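 Male C57Bl/6NCrl:BR mice made obese on a 45%-fat diet, individually housed, 12 h light/dark, 22 °C; acclimated to oral 20% hydroxypropyl-β-cyclodextrin vehicle for 2-3 days. Single oral 30 mg/kg dose in 20% HPβCD; food intake weighed to 0.01 g at 2, 6 and 24 h, expressed as % of vehicle ± SEM.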

[4] = Ratio of drug level in brain against plasma in rat after 6 hrs at 10 mg/kg, po; assay type: ADME, organism-based; design: dose 10 mg/kg, route oral
[5] = target: T1, Melanin-concentrating hormone receptor 1 (Homo sapiens, UniProt Q99705); experiment: Displacement of [125I]MCH from human MCHR1 expressed in CHO cell; assay type: cell-based
[6] = target: T1, Melanin-concentrating hormone receptor 1; experiment: Inhibition of MCH-mediated calcium influx in CHO cells expressing human MCHR1 by FLIPR assay; assay type: functional, cell-based
Summary of the method: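 After two washes, treated with vehicle (buffer, 2% DMSO) or compound, then stimulated with 30 nM MCH; intracellular Ca²⁺ change read by FLIPR.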

Mus musculus [7] = experiment: Reduction of food intake in orally dosed C57BL/6N DIO mouse after 6 hrs at 30 mg/kg relative to control; assay type: functional; conditions: route oral; summary of the method: as §3
[8] = (§4) AUC (0-6h) in rat at 10 mg/kg, po; assay type: ADME, organism-based, Plasma; design: time < 6 hr, dose 10 mg/kg, route oral; conditions: plasma
Mus musculus [9] = experiment: Reduction of food intake in orally dosed C57BL/6N DIO mouse after 2 hrs at 30 mg/kg relative to control; assay type: functional; design: Activity: scale not given: the % may be the effect or the level left; conditions: route oral; summary of the method: as §3
Mus musculus [10] = experiment: Reduction of cumulative food intake in C57BL/6N DIO mouse relative to control after 28 days at 30 mg/kg, po; assay type: functional
Summary of the method: (§5)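 DIO male C57Bl/6NCrl:BR mice (45%-fat diet, individually housed), acclimated to vehicle dosing, given compound orally once daily in 20% HPβCD for 5 or 28 days, n = 11/group. Body weight (to 0.1 g) and food intake from preweighed 3-3.5 g pellets (to 0.01 g) recorded daily; cumulative intake and % weight change at endpoint versus vehicle, ± SEM.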

Rattus norvegicus [11] = experiment: Bioavailability in rat at 10 mg/kg, iv or po; assay type: ADME, organism-based; conditions: in vivo
Mus musculus [12] = experiment: Change in body weight of C57BL/6N DIO mouse relative to control after 5 days at 10 mg/kg, po; assay type: functional; summary of the method: as §5
Mus musculus [13] = experiment: Reduction of cumulative food intake in C57BL/6N DIO mouse relative to control after 5 days at 30 mg/kg, po; assay type: functional; summary of the method: as §5
Rattus norvegicus [14] = experiment: Volume of distribution in rat at 10 mg/kg, iv or po; assay type: ADME, organism-based; design: dose 10 mg/kg, route oral; conditions: in vivo
Mus musculus [15] = experiment: Reduction of cumulative food intake in C57BL/6N DIO mouse relative to control after 5 days at 10 mg/kg, po; assay type: functional; summary of the method: as §5
Mus musculus [16] = experiment: Change in body weight of C57BL/6N DIO mouse relative to control after 28 days at 30 mg/kg, po; assay type: functional; summary of the method: as §5
[17] = target: Melanin-concentrating hormone receptor 1 (Mus musculus) (UniProt Q8JZL2); conditions: C57BL/6N, Brain, 10 mg/kg
Rattus norvegicus [18] = experiment: as §2; assay type: ADME, organism-based, Plasma; design: time < 24 hr, dose 10 mg/kg, route oral; conditions: in vivo, 24 h
Mus musculus [19] = experiment: Change in body weight of C57BL/6N DIO mouse relative to control after 28 days at 10 mg/kg, po; assay type: functional; summary of the method: as §5
Rattus norvegicus [20] = experiment: as §4; assay type: ADME, organism-based, Plasma; design: time < 6 hr, dose 10 mg/kg, route oral; conditions: in vivo, 6 h
Mus musculus [21] = experiment: Change in body weight of C57BL/6N DIO mouse relative to control after 5 days at 30 mg/kg, po; assay type: functional; summary of the method: as §5
[22] = Half life in rat at 10 mg/kg, iv; assay type: ADME, organism-based; design: dose 10 mg/kg, route intravenous; conditions: in vivo
[23] = target: Melanin-concentrating hormone receptor 1 (Mus musculus) (UniProt Q8JZL2); experiment: Receptor occupancy ex vivo by displacement of [125I]S36057 binding from MCHR1 in C57BL/6N mouse brain after 24 hrs at 30 mg/kg, po; assay type: functional, organism-based; design: dose 30 mg/kg; summary of the method: as §1
Mus musculus [24] = experiment: Reduction of cumulative food intake in C57BL/6N DIO mouse relative to control after 28 days at 10 mg/kg, po; assay type: functional; summary of the method: as §5

T1 sequence (Q99705 whole entry): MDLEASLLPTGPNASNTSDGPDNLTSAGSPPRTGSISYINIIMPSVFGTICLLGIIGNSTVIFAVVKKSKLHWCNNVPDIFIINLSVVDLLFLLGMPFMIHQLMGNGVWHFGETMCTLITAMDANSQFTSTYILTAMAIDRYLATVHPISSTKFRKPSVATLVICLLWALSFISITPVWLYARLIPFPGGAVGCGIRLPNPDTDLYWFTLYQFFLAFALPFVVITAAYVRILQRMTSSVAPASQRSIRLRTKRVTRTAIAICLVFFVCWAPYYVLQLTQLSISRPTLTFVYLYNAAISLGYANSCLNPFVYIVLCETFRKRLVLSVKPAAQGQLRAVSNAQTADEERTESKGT
Chain of Melanin-concentrating hormone receptor 1 (Mus musculus) (Q8JZL2 whole entry): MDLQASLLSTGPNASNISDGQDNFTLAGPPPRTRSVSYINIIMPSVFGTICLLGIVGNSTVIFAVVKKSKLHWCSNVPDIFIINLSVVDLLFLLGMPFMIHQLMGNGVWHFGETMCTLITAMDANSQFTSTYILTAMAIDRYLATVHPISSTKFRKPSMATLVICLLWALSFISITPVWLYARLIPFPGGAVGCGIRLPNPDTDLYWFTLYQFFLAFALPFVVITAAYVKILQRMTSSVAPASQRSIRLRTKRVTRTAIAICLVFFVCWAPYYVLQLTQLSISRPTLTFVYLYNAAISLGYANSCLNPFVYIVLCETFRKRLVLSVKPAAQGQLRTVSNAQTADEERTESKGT

| Activity [1] | pKi [5] | AUC(0-t) at 6 h [8] | AUC (Rattus norvegicus [20]) | SMILES | Food intake (% of vehicle control) (Mus musculus [7]) | Food intake (% of vehicle control) (Mus musculus [3]) | Food intake (% of vehicle) (Mus musculus [9]) | also measured |
| --- | --- | --- | --- | --- | --- | --- | --- | --- |
| 58% | – | – | – | N#Cc1cccc([C@]23CC[C@@H](N(CCN4CC[C@@H](O)C4)C(=O)Nc4ccc(F)c(Cl)c4)C[C@H]2C3)c1 | – | – | – | AUC(0-t) at 24 h [2]: 14 µM·h; Activity (Mus musculus [3]): inactive; Kp at 6 h [4]: 0.7 |
| 81% | – | 2.19 µg·h/mL | – | N#Cc1cccc([C@]23CC[C@@H](N(CCN4CC[C@@H](O)C4)C(=O)Nc4ccc(F)c(C(F)(F)F)c4)[C@H]2C3)c1 | 68.2% | 80.8% | 65.7% | – |
| – | 7.89 | – | 0.585 µg·h/mL | N#Cc1cccc([C@]23CC[C@@H](N(CCN4CC[C@@H](O)C4)C(=O)Nc4ccc(F)c(Cl)c4)[C@H]2C3)c1 (stereo in doubt; (+)-23c) | – | – | – | – |
| – | – | – | 2.404 µg·h/mL | N#Cc1cccc([C@]23CC[C@@H](N(CCN4CC[C@@H](O)C4)C(=O)Nc4ccc(F)c(Cl)c4)[C@H]2C3)c1 (stereo in doubt; (-)-23d) | – | – | – | – |

The remaining lines, values behind:

| SMILES | Activity [1] | pKi [5] | AUC(0-t) at 6 h [8] | AUC (Rattus norvegicus [20]) | Food intake (% of vehicle control) (Mus musculus [7]) | Food intake (% of vehicle control) (Mus musculus [3]) | Food intake (% of vehicle) (Mus musculus [9]) | also measured |
| --- | --- | --- | --- | --- | --- | --- | --- | --- |
| N#Cc1cccc([C@]23CC[C@@H](N(CCN4CC[C@H](O)C4)C(=O)Nc4ccc(F)c(C(F)(F)F)c4)C[C@H]2C3)c1 | 73% | 7.82 | – | – | – | – | – | AUC(0-t) at 24 h [2]: 16.4 µM·h; Activity (Mus musculus [3]): Active; Kp at 6 h [4]: 1.1; Kb [6]: 11 nM |
| CN1CCN(CCCN(C(=O)Nc2ccc(F)c(C(F)(F)F)c2)[C@@H]2CC[C@]3(c4ccc(C#N)cc4)C[C@H]23)CC1 (relative stereo) | 99% | 8.57 | – | 0.642 µg·h/mL | 76% | 78.1% | 77.3% | Activity (Mus musculus [10]): 79.4 g; F (Rattus norvegicus [11]): 27%; Activity (Mus musculus [12]): -2.26%; Activity (Mus musculus [13]): 11.7 g; Vdss (Rattus norvegicus [14]): 5.6 L/kg; Activity (Mus musculus [15]): 14.9 g; Activity (Mus musculus [16]): -9.83%; inhibition [17]: > 65%; AUC (Rattus norvegicus [18]): 3.9 µM·h; Activity (Mus musculus [19]): -1.48%; Kb [6]: 1.9 nM; Activity (Mus musculus [21]): -6.04%; half-life [22]: 4 h; Activity [23]: 58%; Activity (Mus musculus [24]): 87 g |
| N#Cc1cccc([C@]23CC[C@@H](N(CCCCN4CCOCC4)C(=O)Nc4ccc(F)c(C(F)(F)F)c4)[C@H]2C3)c1 (relative stereo) | 64% | 8.60 | 0.45 µg·h/mL | – | 83.4% | 94.1% | 88% | – |
| CN1CCN(CCCCN(C(=O)Nc2ccc(F)c(C(F)(F)F)c2)[C@@H]2CC[C@]3(c4cccc(C#N)c4)C[C@H]23)CC1 (relative stereo) | 85% | – | 1.68 µg·h/mL | – | 81.6% | 89.1% | 81.1% | – |
| N#Cc1cccc([C@]23CC[C@@H](N(CCCCN4CCCCC4)C(=O)Nc4ccc(F)c(C(F)(F)F)c4)[C@H]2C3)c1 (relative stereo) | 72% | – | 1.16 µg·h/mL | – | 101.1% | 102% | 92% | – |
| CN1CCN(CCCN(C(=O)Nc2ccc(F)c(Cl)c2)[C@@H]2CC[C@]3(c4ccc(OC(F)(F)F)cc4)C[C@H]23)CC1 (relative stereo) | 96% | – | 0.578 µg·h/mL | – | 80.5% | 85.9% | – | Activity (Mus musculus [9]): 86.2%; Activity [23]: 15% |
